According to article PMC4277818 (Molecular imaging and biology : MIB : the official …, 2012):

Tested on: TRAP5b
Assay: Serum TRAP5b solid-phase immunoassay
Type: in vivo, C57BL/6 mice
Conditions: 0.3 mg/kg RANKL twice a day for 10 days; PET/CT imaging study, n=4
Method in brief: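 Male C57BL/6 mice (~23 g) got RANKL s.c. in the nape in 50 μL saline, twice a day for 10 days, under brief isoflurane; controls got vehicle. Blood was taken by submandibular venous puncture before biodistribution or at sacrifice. Serum was spun at 10,000 rpm for 5 min at 4°C and stored at −20°C. Osteoclastic TRAP5b was measured by solid-phase immunoassay. P<0.05 was significant.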

B1: RANKL: receptor activator of nuclear factor κB ligand, cytokine stimulating osteoclastogenesis; provided by Amgen (protein, UniProt O14788 140-317, looked up)
Tumor necrosis factor ligand …: IRAEKAMVDGSWLDLAKRSKLEAQPFAHLTINATDIPSGSHKVSLSSWYHDRGWAKISNMTFSNGKLIVNQDGFYYLYANICFRHHETSGDLATEYLQLMVYVTKTSIKIPSSHTLMKGGSTKYWSGNSEFHFYSINVGGFFKLRSGEEISIEVSNPSLLDPDQDATYFGAFKVRDID
In the case of B1, the “increase of serum TRAP5b, RANKL-treated vs control cohort” value is reported as 1.6 fold.
